Three compounds from ChEMBL document CHEMBL1125291, “New 8-(trifluoromethyl)-substituted quinolones. The benefits of the 8-fluoro group with reduced phototoxic risk” (1992) can be followed below.

The term MIC denotes the least concentration at which growth counts as inhibited. By MTD is commonly meant the largest dose that counted as tolerated.

Assay [1] has as its system Pseudomonas aeruginosa. Kind of assay: In vivo efficacy (orally) against Pseudomonas aeruginosa in mouse protection test. Format: functional. Particulars: Pseudomonas aeruginosa, po; read-out: PD50. Put shortly:
(§1)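 Acute lethal systemic infections in female Charles River CD-1 mice. A single dose was given at challenge, orally by gavage or by subcutaneous injection. PD50 (median protective dose, mg/kg) was determined.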

Assay [2] concerns Pseudomonas aeruginosa. In words: Minimum inhibitory concentration (MIC) against gram negative bacteria Pseudomonas aeruginosa UI-18. Format: functional. Conditions: Pseudomonas aeruginosa; read-out: MIC. Put shortly:
(§2)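 MICs were determined by standard broth microtitration against 11 Gram-positive and Gram-negative organisms, in µg/mL. Values come from duplicate or triplicate experiments and are accurate to ±50%.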

Assay [3] concerns Escherichia coli. Kind of assay: Minimum inhibitory concentration (MIC) against gram negative bacteria Escherichia coli Vogel. Format: functional. Conditions: Escherichia coli; read-out: MIC. Put shortly:
as §2

For assay [4], the species on record is Mus musculus. In words: Days of the first positive reaction in […] mice. It counts as functional. In outline: (§3)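 Phototoxic skin reaction test in depilated female CD-1 mice. A single oral dose (gavage) or subcutaneous dose was given, followed 1 h later by 3 h of UVA exposure (320–400 nm). The regimen was repeated for up to 4 consecutive days, with initial doses of 30, 100 and 300 mg/kg. PTD50 was derived by the probit method. The first day of positive reaction and the no-effect dose were taken from the raw data.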

The subject of assay [5] is Streptococcus pyogenes. In words: In vivo efficacy (orally) against Streptococcus pyogenes C-203 in mouse protection test. Format: functional. Particulars: Streptococcus pyogenes, po; read-out: PD50. In outline: as §1
The test system of assay [6] is Escherichia coli. Kind of assay: Minimum inhibitory concentration (MIC) against gram negative bacteria Escherichia coli H-560. It counts as functional. Particulars: Escherichia coli; read-out: MIC. Put shortly:
as §2

The test system of assay [7] is Staphylococcus aureus. In words: Minimum inhibitory concentration (MIC) against gram positive bacteria Staphylococcus aureus H-228. Conditions: Staphylococcus aureus; read-out: MIC. It counts as functional. In outline:
as §2

The subject of assay [8] is Enterococcus faecalis. Kind of assay: Minimum inhibitory concentration (MIC) against gram positive bacteria Streptococcus faecalis MGH-2. It counts as functional. Particulars: Enterococcus faecalis; read-out: MIC. Put shortly:
as §2

The test system of assay [9] is Streptococcus pneumoniae. Kind of assay: In vivo efficacy (s.c.) against Streptococcus pneumoniae SV-1 in mouse protection test. Particulars: Streptococcus pneumoniae, sc; read-out: PD50. Format: functional. In outline:
as §1

The species entered for assay [10] is Mus musculus. In words: Dose required to induce phototoxic reaction in 50% of mice by probit method at different dosage forms. Format: functional.
The species entered for assay [11] is Mus musculus. In words: Dose which has no effect to induce phototoxic reaction in 50% of mice by probit method. It counts as functional.
The subject of assay [12] is Escherichia coli. Kind of assay: In vivo efficacy in mouse protection test in Escherichia coli Vogel dose administered orally by gavage. It counts as functional. Conditions: Escherichia coli, po; read-out: PD50. In outline:
as §1

Assay [13] in a line: Number of mice which show positive phototoxic reaction in 15 mice. It counts as functional, Mus musculus. In outline:
as §3

The test system of assay [14] is Streptococcus pyogenes. Kind of assay: Minimum inhibitory concentration (MIC) against gram positive bacteria Streptococcus pyogenes C-203. It counts as functional. Particulars: Streptococcus pyogenes; read-out: MIC. Put shortly:
as §2

Assay [15] in a line: Minimum inhibitory concentration (MIC) against gram negative bacteria Prot. rettgeri M-1771. It counts as functional, Providencia rettgeri. Particulars: Providencia rettgeri; read-out: MIC. Put shortly: as §2
The subject of assay [16] is Enterobacter cloacae. Kind of assay: Minimum inhibitory concentration (MIC) against gram negative bacteria Enterobacter cloacae MA-2646. Format: functional.
Assay [17] deals with Streptococcus pyogenes. In words: In vivo efficacy (s.c.) against Streptococcus pyogenes C-203 in mouse protection test. Format: functional. Particulars: Streptococcus pyogenes, sc; read-out: PD50. Put shortly:
as §1

Assay [18] concerns Streptococcus pneumoniae. In words: Minimum inhibitory concentration (MIC) against gram positive bacteria Streptococcus pneumoniae SV-1. Format: functional. Conditions: Streptococcus pneumoniae; read-out: MIC. Put shortly: as §2
Assay [19] deals with Klebsiella pneumoniae. In words: Minimum inhibitory concentration (MIC) against gram negative bacteria Klebsiella pneumoniae MGH-2. Conditions: Klebsiella pneumoniae; read-out: MIC. It counts as functional. Put shortly: as §2
The test system of assay [20] is Streptococcus pneumoniae. In words: In vivo efficacy (orally) against Streptococcus pneumoniae SV-1 in mouse protection test. It counts as functional. Conditions: Streptococcus pneumoniae, po; read-out: PD50. Put shortly: as §1
In assay [21] the test system is Staphylococcus aureus. In words: Minimum inhibitory concentration (MIC) against gram positive bacteria Staphylococcus aureus UC-76. Format: functional. Particulars: Staphylococcus aureus; read-out: MIC. Put shortly:
as §2

In assay [22] the test system is Escherichia coli. In words: In vivo efficacy in mouse protection test in Escherichia coli Vogel administered by subcutaneous injection. Particulars: Escherichia coli, sc; read-out: PD50. It counts as functional. In outline: as §1
Assay [23] relates to Mus musculus. In words: Maximum tolerance dose was measured for phototoxic skin reaction by po administration. Format: functional.
Assay [24] concerns Pseudomonas aeruginosa. In words: In vivo efficacy (s.c.) against Pseudomonas aeruginosa in mouse protection test. Format: functional. Conditions: Pseudomonas aeruginosa, sc; read-out: PD50. Put shortly:
as §1

For assay [25], the species on record is Mus musculus. In words: Number of mice which show positive phototoxic reaction in 5 mice. Format: functional.
Assay [26] is filed under the species Mus musculus. In words: Dose required to induce phototoxic reaction in 50% of mice by […] reactions at different dosage forms. Format: functional. Put shortly:
(§4)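 Depilated female CD-1 mice got a single oral (gavage) or subcutaneous dose, then UVA (320–400 nm) exposure for 3 h starting 1 h post-dose. This was repeated for up to 4 consecutive days. Initial doses were 30, 100 and 300 mg/kg. PTD50 was derived by probit. First day of positive reaction and no-effect dose were taken from the raw data.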

The nature of assay [27]: Days of the first positive reaction in […] mice. Format: functional, Mus musculus. Put shortly: as §4
The subject of assay [28] is Mus musculus. Kind of assay: Maximum tolerance dose was measured for phototoxic skin reaction by po administration in mice. It counts as functional. In outline:
as §4

Assay [29] has as its system Escherichia coli. Kind of assay: Minimum inhibitory concentration (MIC) against gram negative bacteria Escherichia coli H-560. Format: functional. Put shortly: as §2
The subject of assay [30] is Staphylococcus aureus. In words: Minimum inhibitory concentration (MIC) against gram positive bacteria Staphylococcus aureus H-228. Format: functional. Put shortly: as §2
A short description of assay [31]: Minimum inhibitory concentration (MIC) against gram negative bacteria Prot. rettgeri M-1771. Particulars: Providencia rettgeri. Format: functional. In outline:
as §2

Values after ≈ are worked out from the molar mass of the structure shown.

On to `NC1CCN(c2c(F)cc3c(=O)c(C(=O)O)cn(C4CC4)c3c2F)C1` (stereo not drawn), for which the ED50 in [1] was 6.5 mg/kg; in assay [5], 7.5 mg/kg; in assay [9], 5.5 mg/kg; in [12] it was 0.9 mg/kg; in assay [17] it was 2.3 mg/kg; in [20], 15 mg/kg. The ED50 in [22] amounted to 0.2 mg/kg; in assay [24], 3 mg/kg. Besides, the MIC in assay [2] is 0.1 µg/mL (≈ 0.286 µM); in assay [3], 0.025 µg/mL (≈ 0.0716 µM); in assay [6], 0.003 µg/mL (≈ 0.00859 µM); in assay [7] it was 0.05 µg/mL (≈ 0.143 µM); in [8], 0.1 µg/mL (≈ 0.286 µM); in assay [14], 0.05 µg/mL (≈ 0.143 µM). The MIC came to 0.1 µg/mL (≈ 0.286 µM) in assay [15]; 0.013 µg/mL (≈ 0.0372 µM) in assay [16]; 0.1 µg/mL (≈ 0.286 µM) in assay [18]; 0.025 µg/mL (≈ 0.0716 µM) in [19]; 0.025 µg/mL (≈ 0.0716 µM) in assay [21]. Moreover, in [4], the “Day of first positve reaction” value was 3. In addition, the PTD50 in assay [10] worked out at 4.2 mg/kg. In addition, the No effect dose in [11] is 3 mg/kg. In [13], the “No. of pos rxns” value was 15. The compound also registered an MTD in assay [23] of 6 mg/kg.

Consider `O=C(O)c1cn(C2CC2)c2c(F)c(N3CCNCC3)c(F)cc2c1=O`, for which the ED50 was 6.6 mg/kg in [1]; 33 mg/kg in assay [5]; 29 mg/kg in assay [9]; 0.45 mg/kg in assay [12]; 8.9 mg/kg in assay [17]; 59 mg/kg in assay [20]. Further, the ED50 in assay [22] is 0.26 mg/kg; in assay [24], 2.5 mg/kg. Also, the minimal inhibitory concentration (MIC) in [2] worked out at 0.2 µg/mL (≈ 0.573 µM); in assay [3], 0.05 µg/mL (≈ 0.143 µM); in assay [6] it was 0.013 µg/mL (≈ 0.0372 µM); in assay [7] it was 0.4 µg/mL (≈ 1.15 µM); in assay [8] it was 0.4 µg/mL (≈ 1.15 µM); in assay [14], 0.8 µg/mL (≈ 2.29 µM). Further, the MIC in assay [15] is 0.1 µg/mL (≈ 0.286 µM); in assay [16] it was 0.025 µg/mL (≈ 0.0716 µM); in assay [18], 0.8 µg/mL (≈ 2.29 µM); in assay [19] it was 0.05 µg/mL (≈ 0.143 µM); in assay [21], 0.1 µg/mL (≈ 0.286 µM). Also, the “No. of pos rxns” value in assay [25] came to 0. Also, in [11], the No effect dose was 100 mg/kg. The compound further displayed a PTD50 in [26] of 171 mg/kg. In assay [23], the MTD amounted to 100 mg/kg. The “Day of first positve reaction” value in [27] is recorded as 0.

In [28], `O=C(O)c1cn(C2CC2)c2c(C(F)(F)F)c(N3CCNCC3)c(F)cc2c1=O` displayed an MTD of 100 mg/kg. Further, the minimal inhibitory concentration (MIC) came to 1.6 µg/mL (≈ 4.01 µM) in assay [2]; 0.05 µg/mL (≈ 0.125 µM) in assay [3]; 0.05 µg/mL (≈ 0.125 µM) in assay [29]; 0.4 µg/mL (≈ 1 µM) in assay [8]; 0.4 µg/mL (≈ 1 µM) in [30]; 0.2 µg/mL (≈ 0.501 µM) in [31]. Besides, the MIC amounted to 0.4 µg/mL (≈ 1 µM) in assay [14]; 0.05 µg/mL (≈ 0.125 µM) in assay [16]; 0.4 µg/mL (≈ 1 µM) in assay [18]; 0.1 µg/mL (≈ 0.25 µM) in [19]; 0.1 µg/mL (≈ 0.25 µM) in assay [21]. The “No. of pos rxns” value in assay [25] was determined as 0. Further, the ED50 in assay [9] is 26 mg/kg; in assay [12], 1.8 mg/kg; in [20], 75 mg/kg; in assay [22] it was 0.9 mg/kg. Also, the PTD50 in [10] was more than 100 mg/kg. Further, the No effect dose in assay [11] came to 100 mg/kg. Also, in [27], the “Day of first positve reaction” value is reported as 0.
